Experimental data as given in ChEMBL document CHEMBL5058577, “EUbOPEN Chemogenomics Library 2 (Multiplex)” (2022).

Test system: Fibroblast
Experiment: Multiplex assay against human fibroblast
Assay type: toxicity, cell-based
In short: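 Cells were classed with CellPathfinder machine-learning gating, first as Hoechst high-intensity objects or normal cells, then (normal cells) as healthy, pyknosed or fragmented nuclei, and finally (pyknosed cells) as mitotic or apoptotic. Staining of live cells at seeding used Hoechst33342, BioTracker Green Microtubule Cytoskeleton Dye, MitoTracker Red and Annexin V Alexa Fluor 680, with imaging on a CQ1 microscope at 37°C and 5% CO2 after compound addition. Tubulin, mitochondrial-mass and membrane-permeability phenotypes are per cents of healthy-nucleus cells.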

[1] = 12 h, 1 µM, compound concentration 1 uM, replicate 1
[2] = 12 h, 1 µM, compound concentration 1 uM, replicate 2
[3] = 12 h, 10 µM, compound concentration 10 uM, replicate 1
[4] = 12 h, 10 µM, compound concentration 10 uM, replicate 2
[5] = 24 h, 1 µM, compound concentration 1 uM, replicate 1
[6] = 24 h, 1 µM, compound concentration 1 uM, replicate 2
[7] = 24 h, 10 µM, compound concentration 10 uM, replicate 1
[8] = 24 h, 10 µM, compound concentration 10 uM, replicate 2
[9] = 48 h, 1 µM, compound concentration 1 uM, replicate 1
[10] = 48 h, 1 µM, compound concentration 1 uM, replicate 2
[11] = 48 h, 10 µM, compound concentration 10 uM, replicate 1
[12] = 48 h, 10 µM, compound concentration 10 uM, replicate 2

## CCCCC(=O)N(Cc1ccc(-c2ccccc2-c2nnn[nH]2)cc1)[C@H](C(=O)O)C(C)C
[1]
  Population Apoptotic (%): 45%
  Population Fragmented Nuclei (%): 9%
  Population Healthy Nuclei (%): 74%
  Population Hoechst High Intensity Objects (%): 4%
  Population Membrane Permeable-Phenotype (%): 0%
  Population Mitochondria Different-Phenotype (%): 0%
  Population Mitotic Cells (%): 54%
  Population Normal (%): 95%
  Population Pyknosed Nuclei (%): 16%
  Population Tubulin-Different-Phenotype (%): 20%
  Total Cell Count: 143
[2]
  Population Apoptotic (%): 44%
  Population Fragmented Nuclei (%): 21%
  Population Healthy Nuclei (%): 54%
  Population Hoechst High Intensity Objects (%): 3%
  Population Membrane Permeable-Phenotype (%): 8%
  Population Mitochondria Different-Phenotype (%): 6%
  Population Mitotic Cells (%): 55%
  Population Normal (%): 96%
  Population Pyknosed Nuclei (%): 24%
  Population Tubulin-Different-Phenotype (%): 36%
  Total Cell Count: 156
[3]
  Population Apoptotic (%): 37%
  Population Fragmented Nuclei (%): 20%
  Population Healthy Nuclei (%): 56%
  Population Hoechst High Intensity Objects (%): 0%
  Population Membrane Permeable-Phenotype (%): 3%
  Population Mitochondria Different-Phenotype (%): 3%
  Population Mitotic Cells (%): 62%
  Population Normal (%): 100%
  Population Pyknosed Nuclei (%): 22%
  Population Tubulin-Different-Phenotype (%): 23%
  Total Cell Count: 106
[4]
  Population Fragmented Nuclei (%): 27%
  Population Healthy Nuclei (%): 42%
  Population Hoechst High Intensity Objects (%): 3%
  Population Membrane Permeable-Phenotype (%): 11%
  Population Mitochondria Different-Phenotype (%): 11%
  Population Normal (%): 96%
  Population Pyknosed Nuclei (%): 29%
  Population Tubulin-Different-Phenotype (%): 51%
  Total Cell Count: 130
[5]
  Population Apoptotic (%): 66%
  Population Fragmented Nuclei (%): 15%
  Population Healthy Nuclei (%): 70%
  Population Hoechst High Intensity Objects (%): 0%
  Population Membrane Permeable-Phenotype (%): 1%
  Population Mitochondria Different-Phenotype (%): 2%
  Population Mitotic Cells (%): 33%
  Population Normal (%): 99%
  Population Pyknosed Nuclei (%): 14%
  Population Tubulin-Different-Phenotype (%): 17%
  Total Cell Count: 146
[6]
  Population Apoptotic (%): 38%
  Population Fragmented Nuclei (%): 21%
  Population Healthy Nuclei (%): 52%
  Population Hoechst High Intensity Objects (%): 2%
  Population Membrane Permeable-Phenotype (%): 2%
  Population Mitochondria Different-Phenotype (%): 1%
  Population Mitotic Cells (%): 61%
  Population Normal (%): 97%
  Population Pyknosed Nuclei (%): 25%
  Population Tubulin-Different-Phenotype (%): 25%
  Total Cell Count: 145
[7]
  Population Apoptotic (%): 48%
  Population Fragmented Nuclei (%): 18%
  Population Healthy Nuclei (%): 56%
  Population Hoechst High Intensity Objects (%): 2%
  Population Membrane Permeable-Phenotype (%): 0%
  Population Mitochondria Different-Phenotype (%): 1%
  Population Mitotic Cells (%): 51%
  Population Normal (%): 97%
  Population Pyknosed Nuclei (%): 25%
  Population Tubulin-Different-Phenotype (%): 31%
  Total Cell Count: 110
[8]
  Population Apoptotic (%): 35%
  Population Fragmented Nuclei (%): 25%
  Population Healthy Nuclei (%): 44%
  Population Hoechst High Intensity Objects (%): 4%
  Population Membrane Permeable-Phenotype (%): 9%
  Population Mitochondria Different-Phenotype (%): 10%
  Population Mitotic Cells (%): 64%
  Population Normal (%): 95%
  Population Pyknosed Nuclei (%): 29%
  Population Tubulin-Different-Phenotype (%): 65%
  Total Cell Count: 130
[9]
  Population Apoptotic (%): 80%
  Population Fragmented Nuclei (%): 18%
  Population Healthy Nuclei (%): 71%
  Population Hoechst High Intensity Objects (%): 6%
  Population Membrane Permeable-Phenotype (%): 0%
  Population Mitochondria Different-Phenotype (%): 1%
  Population Mitotic Cells (%): 20%
  Population Normal (%): 93%
  Population Pyknosed Nuclei (%): 10%
  Population Tubulin-Different-Phenotype (%): 17%
  Total Cell Count: 153
[10]
  Population Apoptotic (%): 40%
  Population Fragmented Nuclei (%): 27%
  Population Healthy Nuclei (%): 51%
  Population Hoechst High Intensity Objects (%): 3%
  Population Membrane Permeable-Phenotype (%): 1%
  Population Mitochondria Different-Phenotype (%): 3%
  Population Mitotic Cells (%): 59%
  Population Normal (%): 96%
  Population Pyknosed Nuclei (%): 21%
  Population Tubulin-Different-Phenotype (%): 33%
  Total Cell Count: 155
[11]
  Population Apoptotic (%): 64%
  Population Fragmented Nuclei (%): 28%
  Population Healthy Nuclei (%): 56%
  Population Hoechst High Intensity Objects (%): 4%
  Population Membrane Permeable-Phenotype (%): 0%
  Population Mitochondria Different-Phenotype (%): 5%
  Population Mitotic Cells (%): 35%
  Population Normal (%): 95%
  Population Pyknosed Nuclei (%): 15%
  Population Tubulin-Different-Phenotype (%): 30%
  Total Cell Count: 112
[12]
  Population Apoptotic (%): 57%
  Population Fragmented Nuclei (%): 39%
  Population Healthy Nuclei (%): 39%
  Population Membrane Permeable-Phenotype (%): 7%
  Population Mitotic Cells (%): 42%
  Population Pyknosed Nuclei (%): 20%
  Population Tubulin-Different-Phenotype (%): 69%
  Total Cell Count: 141
